The source made the active and inactive calls. The calls are words filed in the database; no cut-off is given here.
Experiments:
[1] = tested on: Human orthopneumovirus; test: (§1) Antiviral activity against Respiratory syncytial virus A2 infected in Balb/C mouse assessed as reduction in viral titers in lung homogenates at 50 mg/kg, po treated 2 hrs prior to viral infection followed by compound redosing at 24 hrs and measured after 5 days post infection by plaque assay relative to control; type: functional, human respiratory syncytial virus; parameters: scale not given: the % may be the effect or the level left
Outline: (§2)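 Female Balb/C mice aged 7–8 weeks, 6 per group, received two oral doses 2 h before and 24 h after intranasal inoculation with 5 × 10⁶ pfu of RSV A2. Mice were euthanized on day 5. Lung homogenate titers were determined by plaque assay on Vero cells and expressed as a percentage of the control group.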

[2] = Cytotoxicity against African green monkey Vero cells by MTT assay; type: cell-based; details: chlorocebus sabaeus
Outline: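 Viability was assessed by MTT after culture with compound at 0.01 nM to 100 μM, run in parallel with plaque reduction assays. Values are the average of at least two testing occasions.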

[3] = Clearance in Sprague-Dawley rat at 1 mg/kg, iv administered […] measured after 0.02 to 24 hrs by tandem liquid chromatography/mass spectrometry; type: ADME, organism-based; details: in vivo, time 0.02-24 hrs
[4] = Oral bioavailability in Sprague-Dawley rat at 10 mg/kg administered via gavage measured after 0.02 to 24 hrs by tandem liquid chromatography/mass spectrometry; type: ADME, organism-based; details: in vivo, time 0.02-24 hrs
Outline: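 Male Sprague–Dawley rats (200–250 g), 3 per route. IV bolus at 1 mg/kg, 1 mg/mL in 40:60 dimethylacetamide/saline; oral gavage at 5 or 10 mg/kg, 5 mg/mL in 1% methyl cellulose, 0.1% Tween 80 in water. Serial blood at 0.02–24 h (ten points) into heparin, spun at 4 °C, plasma frozen; acetonitrile protein precipitation, ESI LC-MS/MS with matrix curve and internal standards.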

[5] = Intrinsic clearance in rat hepatocytes at 3 uM assessed per million cells measured up to 60 mins by LC-MS/MS analysis; type: ADME, cell-based, Hepatocyte; details: read-out: CLH
[6] = Half life in Beagle dog hepatocytes at 3 uM assessed per million cells measured up to 60 mins by LC-MS/MS analysis; type: ADME, cell-based, Canis lupus familiaris, Hepatocyte
[7] = Cytotoxicity against human Hep2 cells; type: cell-based; details: HEp-2 cells
Outline: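 Hep2 cells were cultured in parallel with the plaque assays at compound concentrations of 0.01 nM to 100 μM. Viability was read by MTT, CellTox green or CellTiter-Glo.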

[8] = Half life in CD1 mouse at 10 mg/kg, po measured after 0.083 to 24 hrs by UHPLC-TOF method; type: ADME, organism-based; details: in vivo, time 0.083-24 hrs
[9] = Half life in Sprague-Dawley rat at 10 mg/kg, po measured after 0.25 to 24 hrs by UHPLC-TOF method; type: ADME, organism-based; details: in vivo, time 0.25-24 hrs
[10] = Half life in Sprague-Dawley rat at 50 mg/kg, po measured after 0.02 to 24 hrs by UHPLC-TOF method; details: in vivo
[11] = Tmax in CD1 mouse at 10 mg/kg, po measured after 0.083 to 24 hrs by UHPLC-TOF method; type: ADME, organism-based; details: in vivo, time 0.083-24 hrs
Outline: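 Male CD-1 mice, acclimatized and individually housed, dosed IV and PO as amorphous-solid suspension. Terminal cardiac-puncture blood into heparinized tubes on wet ice, centrifuged at 4 °C within 15 min; plasma snap-frozen at −20 °C. IV arm sampled 2 min–24 h, oral arm 5 min–24 h. Plasma analysed by UHPLC-quadrupole-TOF MS.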

[12] = Oral bioavailability in Sprague-Dawley rat at 50 mg/kg administered via gavage measured after 0.02 to 24 hrs by tandem liquid chromatography/mass spectrometry; type: ADME, organism-based; details: in vivo, time 0.02-24 hrs
[13] = tested on: Human orthopneumovirus; test: Antiviral activity against Respiratory syncytial virus A by Plaque reduction assay; type: functional, organism-based
Outline: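 RSV A and B laboratory strains and low-passage clinical isolates were used to infect Vero or HepG2 cultures for 48 h with compound at 0.01 nM to 100 μM. Plaques were then detected by immunostaining.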

[14] = tested on: Respiratory syncytial virus; test: Antiviral activity against Respiratory syncytial virus Memphis 37b infected in human HEp2 cells assessed as drug resistance by measuring fold change in EC50 treated over 10 serial passages by plaque assay relative to control; type: functional, HEp-2
[15] = tested on: Human orthopneumovirus; test: as §1, with “1” for “50”; type: functional, human respiratory syncytial virus; parameters: scale not given: the % may be the effect or the level left; outline: as §2
[16] = organism: Rattus norvegicus; test: Toxicity in rat by micronucleus test; type: functional, organism-based
[17] = Induction of toxicity in human at 175 to 350 mg; details: dose 175-350 mg
[18] = tested on: Human orthopneumovirus; test: Antiviral activity against Respiratory syncytial virus A Memphis 37b infected in human assessed as reduction in mean AUC of viral load at 200 mg administered twice daily administered for 5 days by RT-qPCR analysis; type: functional; parameters: scale not given: the % may be the effect or the level left; details: time 5 day
Outline: (§3)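 Healthy adult volunteers aged 18–45 with low serum pre-existing RSV-specific antibodies were challenged on day zero with about 4 log10 PFU of RSV-A Memphis 37b. Subjects were randomized into 3 equal groups: 200 mg, 350 mg or placebo twice daily for 5 days, begun after infection was confirmed. Viral load in nasal wash was measured by RT-qPCR or by cell-based infectivity assay, and AUC was compared with placebo.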

[19] = tested on: Human orthopneumovirus; test: Antiviral activity against Respiratory syncytial virus A Memphis 37b infected in human assessed as reduction in nasal mucus weight at 200 to 350 mg administered twice daily administered for 5 days; type: functional, organism-based; details: dose 200-350 mg, time 5.0 day
Outline: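 Healthy adult volunteers aged 18–45, with low pre-existing RSV antibody levels, were challenged on day 0 with about 4 log10 PFU RSV-A Memphis 37b. After infection was confirmed, they were randomised to 200 mg, 350 mg or placebo twice daily for 5 days. Post hoc analysis compared mean daily nasal mucus weight with placebo.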

[20] = tested on: Human orthopneumovirus; test: Antiviral activity against Respiratory syncytial virus A Memphis 37b infected in human assessed as reduction in AUC of total symptom score at 200 to 350 mg administered twice daily administered for 5 days; type: functional, organism-based; details: dose 200-350 mg, time 5.0 day
Outline: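 Phase 2a challenge study in healthy adults aged 18–45 with low serum RSV-specific antibodies, inoculated on day 0 with about 4 log10 PFU RSV-A Memphis 37b. After infection was confirmed, subjects were randomised to three equal groups: drug at 200 or 350 mg, or placebo, twice daily for 5 days. Read-out was AUC of total symptom score versus placebo.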

[21] = Induction of adverse effect in human infected with Respiratory syncytial virus A Memphis 37b assessed as nausea at 200 to 350 mg administered twice daily administered for 5 days; details: in vivo, 120 h, dose 200-350 mg, time 5 day
Outline: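 Challenge study in healthy adults aged 18–45 inoculated with about 4 log10 PFU of RSV-A Memphis 37b. Dosing was 200 or 350 mg twice daily for 5 days after infection was confirmed. Adverse events were monitored daily. ECG, physical examination and urinalysis were done at prespecified time points.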

[22] = Volume of distribution at steady state in Beagle dog at 0.3 mg/kg, iv measured after 0.03 to 24 hrs by UHPLC-TOF method; type: ADME, organism-based, Canis lupus familiaris; details: in vivo, time 0.03-24 hrs, read-out: Vdss
Outline: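 Dogs examined by a veterinary surgeon before each session, fed 2 h post-dose, water ad libitum, dosed as amorphous-solid suspension. Serial blood into heparinized tubes, centrifuged at 4 °C for 10 min at 3000g; plasma snap-frozen at −20 °C. IV sampling 2 min–24 h, oral 15 min–24 h. Plasma analysed by UHPLC-quadrupole-TOF MS.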

[23] = tested on: Human orthopneumovirus; test: Antiviral activity against Respiratory syncytial virus A Memphis 37b infected in human assessed as reduction in mean AUC of viral load at 350 mg administered twice daily administered for 5 days by cell-based infectivity assay; type: functional; parameters: scale not given: the % may be the effect or the level left; details: time 5 day; outline: as §3

NCc1ccc2c(c1)nc(CN1C(=O)C3(CC3)c3ccc(F)cc31)n2CCCC(F)(F)F [SISUNATOVIR]
Activity [1]: 98%
CC50 [2]: > 4000 nM
clearance [3]: 164 mL/min/kg
bioavailability [4]: 102%
hepatocyte CLint at 3 µM [5]: 14.8 µL/min/1e6 cells
half-life at 3 µM [6]: 9.67 h
CC50 [7]: > 20000 nM
half-life [8]: 3.1 h
half-life [9]: 9.9 h
half-life [10]: 5.9 h
Tmax [11]: 2 h
bioavailability [12]: 132%
IC50 [13]: 1.4 nM
fold change (FC) [14]: 76
Activity [15]: 79%
Activity [16]: Not toxic
Activity [17]: Non-Toxic
Activity [18]: 55.25%
Activity [19]: Active
Activity [20]: Active
Activity [21]: Toxic
Vd [22]: 17.6 L/kg
Activity [23]: 68.6%

Source: ChEMBL document CHEMBL4825662 (J Med Chem, 2021)
